Compound activity deposited in PubChem BioAssay by Johns Hopkins Ion Channel Center.
This is a sample that favours compounds with a hit; in the whole collection about 3.1% have one here.
hERG rescue: hERG (human) protection from proarrhythmic block | Q12809 | CHO-hERG, FluxOR thallium flux, dofetilide IC70 present | activation (rescue from dofetilide block), less the hit threshold, % at 10 µM | 310,000 tested, 0.51% active | AID 1511;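 active = activation above the mean of controls blocked by dofetilide plus 5 SD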;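 note: thallium influx through hERG after potassium depolarization seen as dye fluorescence rise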
KCNQ1 inh: inhibitors of human KCNQ1 potassium channel. P51787. CHO-K1 KCNQ1, FluxOR thallium flux fluorescence; active compounds read high. B-score at 10 µM. 310,000 tested, 1.3% active. AID 2642;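 active = compounds whose thallium flux B-score, printed positive for inhibition, exceeds three library SD while starting fluorescence stays within three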;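 note: channel opened by potassium depolarization with thallium stimulus after 20 min compound exposure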
KCNQ1 act: human KCNQ1 channel potentiation or activation; P51787; CHO-K1 KCNQ1, thallium flux FluxOR fluorescence; active compounds read high; B-score at 10 µM; 310,000 tested, 0.35% active;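 active = fluorescence ratio B-score, a plate-corrected score, at least three library SD, with initial intensity B-score within 5 SD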
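Doses: Single concentration per compound, DMSO matched to controls | Test system: KCNQ1-transfected CHO-K1 cells | Timing: 90 min dye loading and 20 min compound exposure, both at room temperature | Measured by: Kinetic FluxOR thallium fluorescence, 10-s 1-Hz baseline, 110-s post-stimulus read | Medium: Assay buffer with matched DMSO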
KCNK3 inh: human KCNK3 channel inhibition, primary screen; B-score at 10 µM; CHO-KCNK3 thallium flux, FluxOR fluorescence; active compounds read low; 340,000 tested, 0.84% active;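 active = B-score under library mean minus 4 SD, starting fluorescence ratio at most library mean plus 5 SD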;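 note: more negative B-score means stronger inhibition of thallium flux through KCNK3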
KCNK9 block: inhibitors of human KCNK9 two-pore domain potassium channel; Q9NPC2; HEK293 KCNK9, FluxOR thallium flux fluorescence; active compounds read low; B-score at 10 µM; 310,000 tested, 1.2% active; AID 488922;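 active = ratio B-score over 3 SD below the library mean, with starting fluorescence within 5 SD of its mean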;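 note: negative B-score means less thallium flux so channel inhibition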
KCNK9 inh conf: confirmation of human KCNK9 potassium channel inhibitors. shares compounds with KCNK9 block. HEK293 KCNK9 cells, FluxOR thallium flux fluorescence. inhibition, % at 10 µM. 4,900 tested, 43% active;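 active = thallium signal inhibited by more than 5 SD of the compound-free buffer control wells, on both duplicate plates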;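 note: 0% = assay buffer control wells without compound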
Kir2-1 spec: tests whether KCNK9 modulators also affect mouse Kir2.1; AID 492993; shares compounds with KCNK9 block; Kir2.1 cells, FluxOR thallium flux fluorescence; inhibition, % at 10 µM; 4,900 tested, 4% active;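 active = thallium signal drop more than 5 SD beyond the mean of the no-compound control wells, seen in both duplicate plates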;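 note: signal is fluorescence rise after thallium addition divided by baseline fluorescence; plate controls were assay buffer only for no effect and full block by chlorpromazine control for full effect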
HEK293 Tl ctr: non-induced cell nonspecific activity of KCNK9 modulators. non-induced KCNK9-HEK293, FluxOR thallium flux. shares compounds with KCNK9 block. inhibition, % at 10 µM. 4,900 tested, 40% active;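 active = thallium signal drop beyond 5 SD of the untreated control mean, on both duplicate plates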;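 note: plate controls were buffer only IC0 wells for no effect and SID17386958 at its maximal inhibitory level for full effect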
KCNK3 inh conf: human KCNK3 channel inhibition, confirmation assay. 2,400 tested, 99% active. CHO-KCNK3 thallium flux, FluxOR fluorescence; 0% buffer, 100% carvedilol maximal block. ratio percent of control, % at 10 µM. shares compounds with KCNK3 inh;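 active = ratio percent of control, averaged over triplicates, above buffer control mean plus 5 SD, cut at about 64% in these data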;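 note: ratio is the fluorescence rise from min to max over baseline after thallium stimulus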
KCNK3 uninduced: activity in cells without induced KCNK3 expression; thallium flux ratio (lower = more inhibition) at 10 µM; 2,400 tested, 40% active; shares compounds with KCNK3 inh; non-induced KCNK3 parental cells, FluxOR thallium flux; active compounds read low;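 active = thallium flux ratio, averaged over three wells, more than 5 SD below the buffer control mean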;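 note: host cells are CHO cells without KCNK3 induction; ratio is peak minus trough fluorescence over baseline then normalized to buffer controls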
* marks the source's active call; other numbers are inactive results; i = inactive; nt = not tested or not shown.

SMILES	hERG rescue	KCNQ1 inh	KCNQ1 act	KCNK3 inh	KCNK9 block	KCNK9 inh conf	Kir2-1 spec	HEK293 Tl ctr	KCNK3 inh conf	KCNK3 uninduced
COC(=O)C(O)(c1ccc(NC(=S)NC(=O)c2ccccc2)cc1)C(F)(F)F (centres undefined)	-7	i	i	i	-9.7*	46%*	i	26%*	nt	nt
O=C(c1cccs1)c1cn(Cc2ccccc2Cl)c2ccccc12	-16	i	i	i	i	nt	nt	nt	nt	nt
Oc1ccccc1/C=N/NP(=S)(c1ccccc1)c1ccccc1	-14	12*	i	-15*	-13*	42%*	i	35%*	109*	0.15*
O=c1[nH]c(=S)n(CCC2=CCCCC2)c(O)c1/C=N/Nc1ccccc1	-13	i	i	i	i	i	i	25%*	nt	nt
CCn1cc(CN2CCCC(C(=O)c3sccc3C)C2)cn1 (centres undefined)	-13	i	i	i	i	nt	nt	nt	nt	nt
Fc1ccc(C[n+]2c(-c3ccccc3)cc(-c3ccccc3)cc2-c2ccccc2)cc1	-24	6*	i	nt	-11*	52%*	68%*	i	nt	nt
CC12C=CC(=O)C=C1CCC1C2C(O)CC2(C)C1CCC2(C)O (centres undefined)	nt	nt	nt	i	nt	nt	nt	nt	nt	nt
Fc1ccc(C2=CCN(C(c3cccs3)c3nnnn3CCc3ccccc3)CC2)cc1 (centres undefined)	-6	i	i	i	-14*	60%*	i	36%*	nt	nt
Oc1ccc2ccccc2c1CN1CC=C(c2ccccc2)CC1	-2	i	i	i	i	i	i	i	nt	nt
O=[N+]([O-])c1cnc[nH]1	-4	i	i	i	i	nt	nt	nt	nt	nt
Cn1cc(C=C(C#N)C#N)c2ccccc21	2	i	i	i	-8.4*	i	i	52%*	nt	nt
NC(N)=N/N=C/c1cn(-c2ccccc2)nc1-c1cccs1	-30	9*	i	-12*	-9.2*	54%*	50%*	i	101*	i
Cc1ccc(O)c(C(=O)c2cc(C(=O)NCc3ccccc3)c(=O)n(Cc3ccccc3)c2)c1	-5	i	i	i	-10*	38%*	i	46%*	nt	nt
COc1ccccc1OCC(=O)Nc1ccc(Cl)cc1C(=O)c1ccccc1	-4	i	i	i	i	nt	nt	nt	nt	nt
Cn1c(=O)c2c(nc(-c3ccc(N(CCCl)CCCl)cc3)n2C)n(C)c1=O	nt	nt	nt	i	nt	nt	nt	nt	nt	nt
COc1cc(C)c(CN2CCN(c3ccccc3)CC2)cc1C	-18	i	i	i	i	i	i	i	nt	nt
C=Cc1cc(OC)c2c(c1)c(=O)oc1c2cc(OC)c2c(O)ccc(C3OC(C)C(O)C(C)(O)C3O)c21 (centres undefined)	nt	nt	nt	i	nt	nt	nt	nt	nt	nt
CCc1ccc(N2C(=O)NC(=O)C(CCc3ccncc3)(CCc3ccncc3)C2=O)cc1	-2	i	i	i	i	nt	nt	nt	nt	nt
CC1c2ccccc2-n2nncc2CN1C (centres undefined)	nt	nt	nt	i	nt	nt	nt	nt	nt	nt
CCC(C)C1NC(=O)C(NC(=O)C(CC(C)C)N(C)C(=O)C2CCCN2C(=O)C(C)O)C(C)OC(=O)C(Cc2ccc(OC)cc2)N(C)C(=O)C2CCCN2C(=O)C(CC(C)C)NC(=O)[C@H](C)C(=O)[C@H](C(C)C)OC(=O)CC1O (some centres undefined)	nt	nt	nt	i	nt	nt	nt	nt	nt	nt
CN1C(=O)C(=Cc2c(OCc3cnc(Cl)s3)ccc3ccccc23)C(=O)N(C)C1=O	-25	i	i	-9*	-15*	70%*	i	27%*	101*	i
Brc1ccc(-[n+]2c(-c3ccccc3)cc(-c3ccccc3)cc2-c2ccccc2)cc1	-33	7*	i	i	-8.3*	64%*	58%*	i	nt	nt
CCCCn1c(O)c(C(=O)/C=C/c2ccc3c(c2)OCO3)c(=O)[nH]c1=O	1	i	i	i	i	nt	nt	nt	nt	nt
O=C(O)Cn1cc(/C=C2\C(=O)NC(=O)N(c3ccc(Cl)cc3)C2=O)c2ccccc21	-5	i	i	i	i	nt	nt	nt	nt	nt
Oc1c(Cl)cccc1Cc1cc(Cl)cc(Cl)c1O	nt	nt	nt	i	nt	nt	nt	nt	nt	nt
CCCCn1c(O)c(/C=C/C=Nc2ccccc2)c(=O)[nH]c1=O	-5	i	i	i	-9.2*	i	i	54%*	nt	nt
